Data from ChEMBL document CHEMBL3259528, “Exploring 5-nitrofuran derivatives against nosocomial pathogens: synthesis, antimicrobial activity and chemometric analysis” (2014).
In brackets after ≈: the same amount, converted by molar mass. Activity calls are given as the source filed them. The calls are words filed in the database; no cut-off is given here.

Tests used:
Enterococcus faecalis [1] = test: Antimicrobial activity against Enterococcus faecalis ATCC 29212 after 24 to 48 hrs by two-fold broth microdilution method; assay type: functional
Escherichia coli [2] = test: Antimicrobial activity against Escherichia coli ATCC 25922 after 24 to 48 hrs by two-fold broth microdilution method; assay type: functional
Serratia marcescens [3] = test: Antimicrobial activity against Serratia marcescens ATCC 14576 after 24 to 48 hrs by two-fold broth microdilution method; assay type: functional
Klebsiella pneumoniae [4] = test: Antimicrobial activity against Klebsiella pneumoniae ATCC 700603 after 24 to 48 hrs by two-fold broth microdilution method; assay type: functional
In short: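 Two-fold serial dilutions in cation-adjusted Mueller–Hinton broth per CLSI M100-S2. Stocks in DMSO/CAMH 1:10 v/v. Range 2.0–128 µM. Inoculum set to 0.5 McFarland, then diluted in saline and CAMH. Incubated at 35 °C for 18 h. MIC is the lowest concentration with no visible growth. Plates also read at 24 and 48 h as sterility control. Triplicate.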

Staphylococcus aureus [5] = test: Antimicrobial activity against Staphylococcus aureus ATCC 29213 after 24 to 48 hrs by two-fold broth microdilution method; assay type: functional
Enterobacter cloacae [6] = test: Antimicrobial activity against Enterobacter cloacae ATCC 23355 after 24 to 48 hrs by two-fold broth microdilution method; assay type: functional
Staphylococcus aureus [7] = test: Antimicrobial activity against multidrug-resistant Staphylococcus aureus VISA3 […] by two-fold broth microdilution method; assay type: functional
Candida albicans [8] = test: Antimicrobial activity against Candida albicans ATCC 537Y after 48 hrs by two-fold broth microdilution method; assay type: functional
In short: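 Two-fold serial dilutions in RPMI 1640 per CLSI M27-A2. Stocks in DMSO/RPMI 1:20 v/v. Test range 1.0–64 µM. Inoculum set to 0.5 McFarland, then diluted in saline and RPMI 1640. Plates held at 35 °C for 48 h. MIC is the lowest concentration giving prominent growth reduction. Run in triplicate.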

Staphylococcus aureus [9] = test: Antimicrobial activity against Staphylococcus aureus ATCC 29213 after 18 hrs by modified broth microdilution method; assay type: functional
In short: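 PGI90, the concentration giving 90% growth inhibition, fitted with an exponential growth curve from at least seven concentrations of the MIC assay. Inhibition % = [(Ac − Ap)/Ac] × 100 from A620 of drug-free control versus drug-treated culture. Checked by a modified broth microdilution (Phase 2).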

Klebsiella pneumoniae [10] = test: Antimicrobial activity against Klebsiella pneumoniae ATCC 700603 at 128 uM after 24 to 48 hrs by two-fold broth microdilution method; assay type: functional, organism-based
In short: (§1)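 Antibacterial microdilution in CAMH, inoculum 0.5 McFarland diluted in saline/CAMH, 35 °C for 18 h, with further reads at 24 and 48 h. Activity is scored at the maximum tested concentration, 128 µM. Triplicate.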

Enterobacter cloacae [11] = test: Antimicrobial activity against Enterobacter cloacae ATCC 23355 at 128 uM after 24 to 48 hrs by two-fold broth microdilution method; assay type: functional, organism-based; in short: as §1
Staphylococcus aureus [12] = test: Antimicrobial activity against Staphylococcus aureus ATCC 29213 at 128 uM after 24 to 48 hrs by two-fold broth microdilution method; assay type: functional, organism-based; in short: as §1
Serratia marcescens [13] = test: Antimicrobial activity against Serratia marcescens ATCC 14576 at 128 uM after 24 to 48 hrs by two-fold broth microdilution method; assay type: functional, organism-based; in short: as §1
Enterococcus faecalis [14] = test: Antimicrobial activity against Enterococcus faecalis ATCC 29212 at 128 uM after 24 to 48 hrs by two-fold broth microdilution method; assay type: functional, organism-based; in short: as §1
Escherichia coli [15] = test: Antimicrobial activity against Escherichia coli ATCC 25922 at 128 uM after 24 to 48 hrs by two-fold broth microdilution method; assay type: functional, organism-based; in short: as §1
Candida albicans [16] = test: Antimicrobial activity against Candida albicans ATCC 537Y at 64 uM after 48 hrs by two-fold broth microdilution method; assay type: functional, organism-based
In short: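 Single top concentration of the antifungal microdilution: RPMI 1640, inoculum 0.5 McFarland diluted in saline/RPMI, 35 °C for 48 h. Activity is judged at the highest tested level, 64 µM. Run in triplicate.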

Row | SMILES | MIC (Enterococcus faecalis [1]) [µM] | MIC (Escherichia coli [2]) [µM] | MIC (Serratia marcescens [3]) [µM] | MIC (Klebsiella pneumoniae [4]) [µM] | MIC (Staphylococcus aureus [5]) [µM] | MIC90 (Enterococcus faecalis [1]) [µM] | MIC (Staphylococcus aureus [7]) [µM] | MIC90 (Escherichia coli [2]) [µM] | MIC (Candida albicans [8]) [µM] | MIC90 (Candida albicans [8]) [µM] | MIC90 (Serratia marcescens [3]) [µM] | MIC90 (Klebsiella pneumoniae [4]) [µM] | MIC90 (Staphylococcus aureus [5]) [µM] | log(1/MIC>90) (Staphylococcus aureus [9]) | Activity (Klebsiella pneumoniae [10]) | Activity (Enterobacter cloacae [11]) | Activity (Serratia marcescens [13]) | Activity (Enterococcus faecalis [14]) | Activity (Escherichia coli [15]) | Activity (Candida albicans [16]) | also measured
1 | C[C@H]1COc2c(N3CCN(C)CC3)c(F)cc3c(=O)c(C(=O)O)cn1c23 [LEVOFLOXACIN] | < 20 | < 20 | < 20 | < 20 | < 20 | – | – | – | – | – | – | – | – | – | – | – | – | – | – | – | MIC (Enterobacter cloacae [6]): < 20 µM
2 | CCCOc1ccc(C(=O)N/N=C/c2ccc([N+](=O)[O-])o2)cc1 | 64 (≈ 20.3 µg/mL) | 64 (≈ 20.3 µg/mL) | 64 (≈ 20.3 µg/mL) | 64 (≈ 20.3 µg/mL) | 2 (≈ 0.635 µg/mL) | 73.5 (≈ 23.3 µg/mL) | 4 (≈ 1.27 µg/mL) | 65.8 (≈ 20.9 µg/mL) | 32 (≈ 10.2 µg/mL) | 40.8 (≈ 12.9 µg/mL) | 66.7 (≈ 21.2 µg/mL) | 71.5 (≈ 22.7 µg/mL) | 2.47 (≈ 0.784 µg/mL) | 5.61 | – | – | – | – | – | – | MIC90 (Enterobacter cloacae [6]): 69.8 µM (≈ 22.2 µg/mL)
3 | CCCc1ccc(C(=O)N/N=C/c2ccc([N+](=O)[O-])o2)cc1 | 64 (≈ 19.3 µg/mL) | 64 (≈ 19.3 µg/mL) | 64 (≈ 19.3 µg/mL) | 64 (≈ 19.3 µg/mL) | 2 (≈ 0.603 µg/mL) | 73.2 (≈ 22.1 µg/mL) | 2 (≈ 0.603 µg/mL) | 69.8 (≈ 21 µg/mL) | 32 (≈ 9.64 µg/mL) | 42.1 (≈ 12.7 µg/mL) | 66.3 (≈ 20 µg/mL) | 74.8 (≈ 22.5 µg/mL) | 2.56 (≈ 0.771 µg/mL) | 5.59 | – | – | – | – | – | – | MIC90 (Enterobacter cloacae [6]): 69.8 µM (≈ 21 µg/mL)
4 | CCCOc1ccc(C2=NN(C(C)=O)C(c3ccc([N+](=O)[O-])o3)O2)cc1 (stereo not given) | – | – | – | – | – | – | – | – | – | – | – | – | – | – | inactive | inactive | inactive | inactive | inactive | inactive | Activity (Staphylococcus aureus [12]): inactive
5 | O=C(N/N=C/c1ccc([N+](=O)[O-])o1)c1ccc(I)cc1 | – | – | – | – | 2 (≈ 0.77 µg/mL) | – | 2 (≈ 0.77 µg/mL) | – | – | – | – | – | 2.78 (≈ 1.07 µg/mL) | 5.56 | inactive | inactive | inactive | inactive | inactive | inactive | –
6 | CC(=O)N1N=C(c2ccc(C(C)(C)C)cc2)OC1c1ccc([N+](=O)[O-])o1 (stereo not given) | – | – | – | – | – | – | – | – | – | – | – | – | – | – | inactive | inactive | inactive | inactive | inactive | inactive | Activity (Staphylococcus aureus [12]): inactive
